The source made the active and inactive calls. The calls are words filed in the database; no cut-off is given here.
Tests used:
[1] = system: LNCaP; test: Cytotoxicity against human LNCAP cells assessed as reduction in cell viability at 100 uM after 24 hrs by WST-1 assay; assay type: functional
Procedure, shortened: (§1)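 LNCaP cells were acclimatised 24 h in complete medium, after which the medium was refreshed. Compounds were added from DMSO (0.1% final, 0.1% DMSO controls) over 0.1–100 μM for a 24 h exposure. Quadruplicate wells, three experiments. IC50 came from a variable-slope sigmoidal concentration–response fit.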

[2] = system: LNCaP; test: Cytotoxicity against human LNCAP cells assessed as reduction in cell viability after 24 hrs by WST-1 assay
[3] = system: Radical scavenging activity; test: Antioxidant activity assessed as DPPH radical scavenging activity after 30 mins by spectrophotometry; assay type: functional
Procedure, shortened: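 Ethanolic DPPH ([…], stock) was mixed 1:1 with increasing concentrations of compound in ethanol and held in the dark 30 min at room temperature. Absorbance was read at 520 nm, with control OD accepted within 0.350–0.360. Activity was taken as % inhibition of absorbance and IC50 came from a variable-slope sigmoidal fit. Triplicates, two independent experiments.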

[4] = system: LNCaP; test: Antiproliferative activity against human LNCAP cells after 72 hrs in presence of DHT; assay type: functional, cell-based
Procedure, shortened: (§2)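 LNCaP cells (fewer than 18 passages) were seeded at 25 × 10³ cells/well on electrode-microarray plates in phenol red-free medium with 10% stripped FBS. After 24 h they were exposed to compounds with or without 0.1 nM DHT, in 0.2% final DMSO. Proliferation was tracked as impedance in real time over 72 h. Duplicates, three experiments; doubling time was derived from the growth rate.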

[5] = system: LNCaP; test: Antiproliferative activity against human LNCAP cells at 10 uM after 72 hrs in presence of DHT; assay type: functional, cell-based; procedure, shortened: as §2
[6] = system: LNCaP; test: Antiproliferative activity against human LNCAP cells at 1 to 10 uM after 72 hrs in presence of DHT; assay type: functional, cell-based; procedure, shortened: as §2
[7] = system: LNCaP; test: Induction of androgen receptor protein expression in human LNCAP cell nucleus at 1 to 30 uM after 24 hrs by chemoluminescence assay in presence of DHT relative to control; assay type: functional
Procedure, shortened: (§3)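 Near-confluent LNCaP cells were switched to steroid-free medium for 24 h, then exposed 24 h to compounds with or without 10 nM DHT. Nuclear and cytoplasmic fractions were extracted and assayed by BCA. Protein (40 μg) was run on SDS-PAGE, blotted to PVDF, and probed overnight at 4 °C with anti-AR, then with an HRP anti-rabbit secondary. Duplicates, three experiments.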

[8] = system: LNCaP; test: Antiproliferative activity against human LNCAP cells at 0.3 uM after 72 hrs in presence of DHT; assay type: functional, cell-based; procedure, shortened: as §2
[9] = system: LNCaP; test: Induction of androgen receptor protein expression in human LNCAP cell nucleus at > 10 uM after 24 hrs by chemoluminescence assay in presence of DHT; assay type: functional, cell-based; procedure, shortened: as §3
[10] = system: LNCaP; test: Antiandrogenic activity in human LNCAP cells assessed as reduction in DHT-stimulated PSA release after 24 hrs by ELISA
[11] = system: LNCaP; test: Reduction of androgen receptor protein expression in human LNCAP cell cytoplasm at > 10 uM after 24 hrs by chemoluminescence assay in presence of DHT; assay type: functional, cell-based; procedure, shortened: as §3
[12] = system: LNCaP; test: Induction of androgen receptor protein expression in human LNCAP cell nucleus at 1 to 30 uM after 24 hrs by chemoluminescence assay in presence of DHT relative to cytoplasm; assay type: functional; procedure, shortened: as §3
[13] = system: PC-3; test: Antiproliferative activity against human PC3 cells after 72 hrs by trypan blue assay; assay type: cell-based; conditions: PC-3, 72 h
[14] = system: LNCaP; test: Cytotoxicity against human LNCAP cells at 1 uM after 24 hrs by WST-1 assay; assay type: functional, cell-based; procedure, shortened: as §1

Row | IC50 [3] | Structure (SMILES) | inhibition at 100 µM [1] | IC50 [2] | Activity [4] | other results
1 | 12.8 µM | O=C(/C=C/c1ccc(O)c(O)c1)OCCc1ccc(F)cc1 | > 80% | 20.8 µM | Dose-dependent effect | 
2 | 23.8 µM | CC(C)CCOC(=O)/C=C/c1ccc(O)c(O)c1 |  | 45.4 µM |  | 
3 | 13.2 µM | O=C(/C=C/c1ccc(O)c(O)c1)OCCc1cccc2ccccc12 | > 80% | 9.3 µM | Dose-dependent effect | Activity [5]: Active
4 | 15.3 µM | O=C(/C=C/c1ccc(O)c(O)c1)OCc1ccccc1 [BENZYL CAFFEATE] |  | 45.6 µM | Dose-dependent effect | 
5 | 12.5 µM | O=C(/C=C/c1ccc(O)c(O)c1)Oc1ccccc1 |  | 65.9 µM | Dose-dependent effect | 
6 | 13.3 µM | CCOC(=O)/C=C/c1ccc(O)c(O)c1 [ETHYL CAFFEATE] |  | > 100 µM |  | Activity [6]: inactive
7 | 11.3 µM | Cc1ccc(CCOC(=O)/C=C/c2ccc(O)c(O)c2)cc1 | > 80% | 14 µM | Dose-dependent effect | 
8 | 13 µM | CC(C)OC(=O)/C=C/c1ccc(O)c(O)c1 |  | 51.9 µM |  | 
9 | 21.3 µM | COC(=O)/C=C/c1ccc(O)c(O)c1 [METHYLCAFFEATE] |  | > 100 µM |  | Activity [6]: inactive
10 | 18.5 µM | O=C(/C=C/c1ccc(O)c(O)c1)OCC(c1ccccc1)c1ccccc1 | > 80% | 20.8 µM | Dose-dependent effect | Activity [5]: Active
11 | 12.6 µM | CCCCOC(=O)/C=C/c1ccc(O)c(O)c1 [BUTYL CAFFEATE] |  | 45.4 µM |  | 
12 | 15.1 µM | O=C(/C=C/c1ccc(O)c(O)c1)OCCC1CCCCC1 | > 95% | 6.8 µM | Dose-dependent effect | Activity [5]: Active; fold change (FC) [7]: 5; Activity [8]: Active; Activity [9]: Active; IC50 [10]: 2 µM; Activity [11]: Active; fold change (FC) [12]: 5
13 | 13.8 µM | O=C(/C=C/c1ccc(O)c(O)c1)NCCc1ccccc1 [CAFFEIC ACID PHENETHYL AMIDE] |  | > 100 µM | Dose-dependent effect | 
14 | 9.5 µM | C=C(C)CCOC(=O)/C=C/c1ccc(O)c(O)c1 | > 80% | 20.6 µM |  | Activity [6]: inactive
15 | 11.9 µM | O=C(/C=C/c1ccc(O)c(O)c1)OCCCc1ccccc1 | > 80% | 26.6 µM | Dose-dependent effect | 
16 | 16.5 µM | O=C(/C=C/c1ccc(O)c(O)c1)OCCc1ccccc1 [CAFFEIC ACID PHENETHYL ESTER] |  | 33.7 µM | Dose-dependent effect | fold change (FC) [7]: 5; Activity [8]: Active; Activity [9]: Active; IC50 [10]: 6.2 µM; Activity [11]: Active; IC50 [13]: 51.4 µM; fold change (FC) [12]: 5
17 | 14.2 µM | CCCOC(=O)/C=C/c1ccc(O)c(O)c1 |  | 60.7 µM | Dose-dependent effect | 
18 | 15.3 µM | O=C(O)/C=C/c1ccc(O)c(O)c1 [CAFFEIC ACID] |  | > 100 µM |  | Activity [14]: inactive
19 | 17.4 µM | COc1ccc(CCOC(=O)/C=C/c2ccc(O)c(O)c2)cc1 |  | 47.3 µM |  | Activity [6]: inactive

— ChEMBL document CHEMBL2440059, “Antiproliferative, antiandrogenic and cytotoxic effects of novel caffeic acid derivatives in LNCaP human androgen-dependent prostate cancer cells” (Bioorg Med Chem, 2013)
